Data reported in ChEMBL document CHEMBL2163270, “Design and in vitro activities of N-alkyl-N-[(8-R-2,2-dimethyl-2H-chromen-6-yl)methyl]heteroarylsulfonamides, novel, small-molecule hypoxia inducible factor-1 pathway inhibitors and anticancer agents” (J Med Chem, 2012).
≈ marks a conversion by molar mass, not a printed value. Calls of active or inactive are those of the source. The calls are words filed in the database; no cut-off is given here.

test system: not listed separately; assay: Cytotoxicity against human LN229 cells transfected with V6R incubated for 14 days under normoxic condition by clonogenecity assay; type: functional, cell-based; conditions: LN-229, 336 h

SMILES	IC50 [µM]
CC(C)CN(Cc1cc(O)c2c(c1)C=CC(C)(C)O2)S(=O)(=O)c1ccncc1	23
COc1cc(CN(C(C)C)S(=O)(=O)c2ccccn2)cc2c1OC(C)(C)C=C2	69
CC(C)N(Cc1ccc2c(c1)C=CC(C)(C)O2)S(=O)(=O)c1ccccn1	82

test system: not listed separately; assay: Cytotoxicity against human LN229 cells transfected with V6R incubated for 1 hr under normoxic condition followed by 14 days under hypoxic condition by clonogenecity assay; type: functional, cell-based; conditions: LN-229

SMILES	IC50 [µM]
CC(C)CN(Cc1cc(O)c2c(c1)C=CC(C)(C)O2)S(=O)(=O)c1ccncc1	30
COc1cc(CN(C(C)C)S(=O)(=O)c2ccccn2)cc2c1OC(C)(C)C=C2	> 100
CC(C)N(Cc1ccc2c(c1)C=CC(C)(C)O2)S(=O)(=O)c1ccccn1	134

test system: not listed separately; assay: Cytotoxicity against human HFF1 cells incubated for 14 days under normoxic condition by clonogenecity assay; type: cell-based; conditions: HFF-1, 336 h
Summary of the method: (§1)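 Clonogenic assay in LN229 glioma or HFF-1 immortalized fibroblasts seeded at 200 or 1,000 cells/well and allowed to adhere 16 h under normoxia. Compound at 6.25-100 μM final, 1% DMSO. Plates held 1 h under normoxia, then 14 days at 21% or 1% O2. Colonies stained with 0.9% crystal violet and counted. IC50 from exponential/polynomial fit (R² ≥ 0.8).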

SMILES	IC50 [µM]
CC(C)CN(Cc1cc(O)c2c(c1)C=CC(C)(C)O2)S(=O)(=O)c1ccncc1	22
COc1cc(CN(C(C)C)S(=O)(=O)c2ccccn2)cc2c1OC(C)(C)C=C2	55
CC(C)N(Cc1ccc2c(c1)C=CC(C)(C)O2)S(=O)(=O)c1ccccn1	62

test system: not listed separately; assay: Cytotoxicity against human HFF1 cells incubated for 1 hr under normoxic condition followed by 14 days under hypoxic condition by clonogenecity assay; type: cell-based; conditions: HFF-1; summary of the method: as §1

SMILES	IC50 [µM]
CC(C)CN(Cc1cc(O)c2c(c1)C=CC(C)(C)O2)S(=O)(=O)c1ccncc1	40
COc1cc(CN(C(C)C)S(=O)(=O)c2ccccn2)cc2c1OC(C)(C)C=C2	> 100
CC(C)N(Cc1ccc2c(c1)C=CC(C)(C)O2)S(=O)(=O)c1ccccn1	93

target: Histone acetyltransferase p300 (Homo sapiens) (UniProt Q09472); assay: Inhibition of P300 CH1 domain-mediated HIF1 transcriptional activity in human LN229-V6R cells assessed as reduction in luciferase activity incubated for 1 hr under normoxia followed by 24 hrs under hypoxia by reporter gene assay; type: cell-based; conditions: not given
Sequence (Q09472 whole entry, the tested form may be a part): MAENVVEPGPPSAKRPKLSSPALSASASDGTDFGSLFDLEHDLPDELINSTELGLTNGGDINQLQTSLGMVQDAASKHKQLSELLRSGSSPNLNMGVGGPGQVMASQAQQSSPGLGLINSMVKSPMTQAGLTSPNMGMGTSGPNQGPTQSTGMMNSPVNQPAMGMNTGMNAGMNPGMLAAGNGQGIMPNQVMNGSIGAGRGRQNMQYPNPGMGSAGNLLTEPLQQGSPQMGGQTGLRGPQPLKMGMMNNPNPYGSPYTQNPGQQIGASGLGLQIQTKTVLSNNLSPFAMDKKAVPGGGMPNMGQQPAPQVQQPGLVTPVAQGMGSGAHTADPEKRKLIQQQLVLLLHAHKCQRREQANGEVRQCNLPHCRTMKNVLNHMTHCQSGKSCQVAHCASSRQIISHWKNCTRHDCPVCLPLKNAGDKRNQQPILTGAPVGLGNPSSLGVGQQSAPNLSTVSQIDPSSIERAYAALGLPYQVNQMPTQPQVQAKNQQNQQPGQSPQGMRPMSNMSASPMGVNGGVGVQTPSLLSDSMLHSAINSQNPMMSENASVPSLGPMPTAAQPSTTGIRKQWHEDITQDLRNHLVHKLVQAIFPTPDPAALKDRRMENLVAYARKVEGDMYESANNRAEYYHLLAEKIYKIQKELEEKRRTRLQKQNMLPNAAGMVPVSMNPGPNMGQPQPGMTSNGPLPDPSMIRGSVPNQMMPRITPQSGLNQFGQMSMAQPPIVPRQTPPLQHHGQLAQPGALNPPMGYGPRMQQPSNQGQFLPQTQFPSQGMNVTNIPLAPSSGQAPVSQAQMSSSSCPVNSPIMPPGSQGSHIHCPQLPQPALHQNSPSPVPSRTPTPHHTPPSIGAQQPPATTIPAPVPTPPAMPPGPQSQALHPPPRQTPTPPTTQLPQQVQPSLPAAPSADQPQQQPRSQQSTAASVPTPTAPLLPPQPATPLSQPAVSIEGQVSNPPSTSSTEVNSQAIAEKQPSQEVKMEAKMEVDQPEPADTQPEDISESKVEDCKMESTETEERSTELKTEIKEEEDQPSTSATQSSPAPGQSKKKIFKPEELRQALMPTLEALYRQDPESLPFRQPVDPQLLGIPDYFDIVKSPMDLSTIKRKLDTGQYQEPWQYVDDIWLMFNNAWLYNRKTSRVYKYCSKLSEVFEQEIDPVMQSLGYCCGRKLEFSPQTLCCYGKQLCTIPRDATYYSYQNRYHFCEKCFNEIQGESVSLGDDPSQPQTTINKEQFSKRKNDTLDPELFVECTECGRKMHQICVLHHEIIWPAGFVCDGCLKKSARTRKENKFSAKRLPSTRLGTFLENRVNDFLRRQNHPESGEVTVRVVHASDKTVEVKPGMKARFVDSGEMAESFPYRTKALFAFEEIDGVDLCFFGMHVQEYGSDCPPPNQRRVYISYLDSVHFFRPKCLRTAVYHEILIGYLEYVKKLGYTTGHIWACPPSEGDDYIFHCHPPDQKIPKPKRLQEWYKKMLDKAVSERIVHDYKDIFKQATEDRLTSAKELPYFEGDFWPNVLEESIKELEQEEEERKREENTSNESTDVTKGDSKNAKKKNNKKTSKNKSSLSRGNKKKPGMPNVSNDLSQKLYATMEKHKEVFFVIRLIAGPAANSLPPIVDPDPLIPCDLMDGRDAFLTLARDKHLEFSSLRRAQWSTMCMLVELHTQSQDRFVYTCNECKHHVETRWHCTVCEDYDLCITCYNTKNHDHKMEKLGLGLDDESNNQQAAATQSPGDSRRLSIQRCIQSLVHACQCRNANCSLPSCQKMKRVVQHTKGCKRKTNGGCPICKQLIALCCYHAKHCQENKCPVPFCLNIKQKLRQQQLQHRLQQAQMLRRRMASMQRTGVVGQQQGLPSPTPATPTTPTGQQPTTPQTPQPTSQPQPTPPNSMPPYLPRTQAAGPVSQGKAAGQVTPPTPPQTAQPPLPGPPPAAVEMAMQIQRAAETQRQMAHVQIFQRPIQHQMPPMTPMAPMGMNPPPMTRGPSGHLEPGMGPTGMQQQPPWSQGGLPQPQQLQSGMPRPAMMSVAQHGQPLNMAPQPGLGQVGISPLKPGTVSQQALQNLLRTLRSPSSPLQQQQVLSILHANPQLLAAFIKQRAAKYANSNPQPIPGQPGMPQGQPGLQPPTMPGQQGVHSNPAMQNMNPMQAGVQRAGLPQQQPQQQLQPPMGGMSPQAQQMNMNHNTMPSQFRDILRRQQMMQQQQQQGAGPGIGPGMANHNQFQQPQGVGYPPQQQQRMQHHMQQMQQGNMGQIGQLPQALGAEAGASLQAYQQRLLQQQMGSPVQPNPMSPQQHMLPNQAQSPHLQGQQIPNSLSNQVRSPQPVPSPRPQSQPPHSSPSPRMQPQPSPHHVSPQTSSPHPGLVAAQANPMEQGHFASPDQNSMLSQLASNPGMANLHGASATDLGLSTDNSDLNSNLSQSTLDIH
Summary of the method: (§2)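 LN229-V6R cells carry a stably integrated hypoxia/HIF-inducible luciferase reporter. 3 × 10⁴ cells/well in DMEM with 10% serum, 24 h normoxia. Compound at 2.5, 5.0 or 10.0 μM in 1% DMSO, 1 h at 37 °C, then 24 h at 1% O2. Lysates mixed with luciferase substrate and read by luminometry, expressed as % of untreated control. Triplicates.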

SMILES	inhibition
CC(C)CN(Cc1cc(O)c2c(c1)C=CC(C)(C)O2)S(=O)(=O)c1ccncc1	Dose-dependent effect
COc1cc(CN(C(C)C)S(=O)(=O)c2ccccn2)cc2c1OC(C)(C)C=C2	Dose-dependent effect
CC(C)N(Cc1ccc2c(c1)C=CC(C)(C)O2)S(=O)(=O)c1ccccn1	Dose-dependent effect

test system: LN-229; assay: Inhibition of luciferase activity in human LN229-Lux cells at 2.5 to 10 uM incubated for 1 hr under normoxia followed by 24 hrs under hypoxia by reporter gene assay; type: functional, cell-based; conditions: not given

SMILES	inhibition
CC(C)CN(Cc1cc(O)c2c(c1)C=CC(C)(C)O2)S(=O)(=O)c1ccncc1	inactive
COc1cc(CN(C(C)C)S(=O)(=O)c2ccccn2)cc2c1OC(C)(C)C=C2	inactive
CC(C)N(Cc1ccc2c(c1)C=CC(C)(C)O2)S(=O)(=O)c1ccccn1	inactive

target: Histone acetyltransferase p300 (Homo sapiens) (UniProt Q09472); assay: Inhibition of P300 CH1 domain-mediated HIFalpha protein expression in human LN229-V6R cells at 3 to 50 uM incubated for 1 hr under normoxia followed by 24 hrs under hypoxia by Western blot analysis; type: cell-based; conditions: not given
Summary of the method: (§3)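 LN229-V6R cells, 2 × 10⁵ per 35 mm dish, grown 24 h under normoxia. Compound at 3-100 μM in 1% DMSO, 1 h normoxia, then 24 h at 1% O2. Lysed in SDS loading buffer and resolved on a 4-12.5% gradient gel. Immunoblotted for HIF-1α (1:500) with β-actin (1:3,000), HRP secondaries, ECL detection. Repeated at least twice.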

SMILES	inhibition
CC(C)N(Cc1ccc2c(c1)C=CC(C)(C)O2)S(=O)(=O)c1ccccn1	inactive

target: Histone acetyltransferase p300 (Homo sapiens) (UniProt Q09472); assay: Inhibition of P300 CH1 domain-mediated HIFalpha protein expression in human LN229-V6R cells at 100 uM incubated for 1 hr under normoxia followed by 24 hrs under hypoxia by Western blot analysis; type: cell-based; conditions: not given; summary of the method: as §3

SMILES	inhibition
CC(C)N(Cc1ccc2c(c1)C=CC(C)(C)O2)S(=O)(=O)c1ccccn1	Active

target: Histone acetyltransferase p300 (Homo sapiens) (UniProt Q09472); assay: Inhibition of P300 CH1 domain-mediated HIFalpha protein expression in human LN229-V6R cells incubated for 1 hr under normoxia followed by 24 hrs under hypoxia by Western blot analysis; type: cell-based; conditions: not given; summary of the method: as §3

SMILES	inhibition
CC(C)CN(Cc1cc(O)c2c(c1)C=CC(C)(C)O2)S(=O)(=O)c1ccncc1	Dose-dependent effect
COc1cc(CN(C(C)C)S(=O)(=O)c2ccccn2)cc2c1OC(C)(C)C=C2	Dose-dependent effect

target: Histone acetyltransferase p300 (Homo sapiens) (UniProt Q09472); assay: Inhibition of P300 CH1 domain-mediated HIF1 transcriptional activity in human LN229-V6R cells assessed as reduction in luciferase activity at 10 uM incubated for 1 hr under normoxia followed by 24 hrs under hypoxia by reporter gene assay; type: cell-based; conditions: not given; summary of the method: as §2

SMILES	inhibition [%]
CC(C)CN(Cc1cc(O)c2c(c1)C=CC(C)(C)O2)S(=O)(=O)c1ccncc1	> 60
COc1cc(CN(C(C)C)S(=O)(=O)c2ccccn2)cc2c1OC(C)(C)C=C2	> 60
CC(C)N(Cc1ccc2c(c1)C=CC(C)(C)O2)S(=O)(=O)c1ccccn1	60

test system: not listed separately; assay: 1-Octanol-phosphate buffer distribution coefficient, log P of the compound at pH 7.4 after 15 mins by shake flask method; type: physicochemical; conditions: not given
Summary of the method: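 Shake-flask partition per OECD 107: 1-octanol and 0.2 M phosphate buffer pH 7.4 mutually presaturated by 24 h stirring at room temperature. 1-2 mg compound dissolved in 2 mL buffer-saturated octanol plus 2 mL octanol-saturated buffer, run in duplicate. Aqueous layer quantified by HPLC at 254 nm against standard curves.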

SMILES	logD at 0.25 h
COc1cc(CN(C(C)C)S(=O)(=O)c2ccccn2)cc2c1OC(C)(C)C=C2	1.3
CC(C)N(Cc1ccc2c(c1)C=CC(C)(C)O2)S(=O)(=O)c1ccccn1	2

test system: not listed separately; assay: 1-Octanol-phosphate buffer distribution coefficient, log P of the compound at pH 7.4 by HPLC analysis; type: physicochemical; conditions: not given
Summary of the method: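 Eluent methanol:water:triethylamine 70:30:0.1 at 2 mL/min, UV 254/280 nm. Calibrated with aniline, benzene, toluene and chlorobenzene plus two shake-flask-measured reference sulfonamides.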

SMILES	logD
CC(C)CN(Cc1cc(O)c2c(c1)C=CC(C)(C)O2)S(=O)(=O)c1ccncc1	1.2

test system: not listed separately; assay: Aqueous solubility of the compound at pH 7.4 after 90 mins by laser nephelometric analysis; type: physicochemical; conditions: aqueous medium
Summary of the method: (§4)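 DMSO stocks (30 mg/mL) serially diluted, then diluted into phosphate-buffered saline at pH 7.4, 5.0 or 3.0. Final drug concentrations were 1.5–300 μg/mL with 1% DMSO. Incubated 90 min at ambient temperature, and laser nephelometry located the onset of precipitation. An internal control was included.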

SMILES	solubility kinetic at 1.5 h [µg/mL]
CC(C)N(Cc1ccc2c(c1)C=CC(C)(C)O2)S(=O)(=O)c1ccccn1	< 15

test system: not listed separately; assay: Aqueous solubility of the compound at pH 5 after 90 mins by laser nephelometric analysis; type: physicochemical; conditions: aqueous medium; summary of the method: as §4

SMILES	solubility kinetic at 1.5 h [µg/mL]
CC(C)N(Cc1ccc2c(c1)C=CC(C)(C)O2)S(=O)(=O)c1ccccn1	16 (≈ 43 µM)

test system: not listed separately; assay: Aqueous solubility of the compound at pH 3 after 90 mins by laser nephelometric analysis; type: physicochemical; conditions: aqueous medium; summary of the method: as §4

SMILES	solubility kinetic at 1.5 h [µg/mL]
CC(C)N(Cc1ccc2c(c1)C=CC(C)(C)O2)S(=O)(=O)c1ccccn1	17 (≈ 45.6 µM)

test system: Liver; assay: Half life in mouse liver homogenate by HPLC analysis at pH 7.4; type: ADME, tissue-based; conditions: in vitro
Summary of the method: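 Mouse liver homogenate in PBS pH 7.4 (1:2 w/v) incubated with 20 μM compound at 37 °C with shaking. Timed samples extracted with acetonitrile and analysed by C8 HPLC-PDA with 2 μM α-naphthoflavone internal standard, linear range 1-50 μM. Triplicates.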

SMILES	t1/2 [h]
COc1cc(CN(C(C)C)S(=O)(=O)c2ccccn2)cc2c1OC(C)(C)C=C2	15
CC(C)N(Cc1ccc2c(c1)C=CC(C)(C)O2)S(=O)(=O)c1ccccn1	20

target: Histone acetyltransferase p300 (Homo sapiens) (UniProt Q09472); assay: Inhibition of P300 CH1 domain-mediated HIF1 transcriptional activity in human LN229-V6R cells assessed as remaining activity at 2.5 uM incubated for 1 hr under normoxia followed by 24 hrs under hypoxia by luciferase reporter gene assay; type: cell-based; conditions: not given; summary of the method: as §2

SMILES	Activity [%]
CC(C)CN(Cc1cc(O)c2c(c1)C=CC(C)(C)O2)S(=O)(=O)c1ccncc1	59
COc1cc(CN(C(C)C)S(=O)(=O)c2ccccn2)cc2c1OC(C)(C)C=C2	61
CC(C)N(Cc1ccc2c(c1)C=CC(C)(C)O2)S(=O)(=O)c1ccccn1	55

test system: not listed separately; assay: Drug metabolism in mouse plasma after 24 hrs by HPLC analysis; type: ADME, cell-free; conditions: read-out: Drug metabolism
Summary of the method: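 Compound at 20 μM incubated in fresh mouse plasma at 37 °C with shaking for 24 h. Samples extracted with acetonitrile, dried and reconstituted. Quantified by C8 reverse-phase HPLC with photodiode-array detection, 2 μM α-naphthoflavone internal standard, standard curves 1-50 μM. Triplicates.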

SMILES	metabolised at 24 h [%]
CC(C)CN(Cc1cc(O)c2c(c1)C=CC(C)(C)O2)S(=O)(=O)c1ccncc1	< 1
COc1cc(CN(C(C)C)S(=O)(=O)c2ccccn2)cc2c1OC(C)(C)C=C2	< 1
CC(C)N(Cc1ccc2c(c1)C=CC(C)(C)O2)S(=O)(=O)c1ccccn1	< 1

test system: not listed separately; assay: Cytotoxicity against human LN229 cells transfected with V6R incubated for 3 days under normoxic condition by SRB assay; type: functional, cell-based; conditions: LN-229, 72 h
Summary of the method: (§5)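 SRB growth assay: LN229-V6R, 2 × 10³ cells/well, attached 24 h under normoxia. Dosed at 3-100 μM in 1% DMSO, 1 h normoxia, then normoxia or hypoxia for 3 days. Cold 10% TCA fixation, 0.04% SRB stain, dye solubilized in 10 mM Tris pH 10, OD 564 nm. Quadruplicate or sextuplicate wells, two independent experiments; IC50 by curve fit.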

SMILES	IC50 [µM]
CC(C)CN(Cc1cc(O)c2c(c1)C=CC(C)(C)O2)S(=O)(=O)c1ccncc1	92
COc1cc(CN(C(C)C)S(=O)(=O)c2ccccn2)cc2c1OC(C)(C)C=C2	73
CC(C)N(Cc1ccc2c(c1)C=CC(C)(C)O2)S(=O)(=O)c1ccccn1	100

test system: not listed separately; assay: Cytotoxicity against human LN229 cells transfected with V6R incubated for 1 hr under normoxic condition followed by 3 days under hypoxic condition by SRB assay; type: functional, cell-based; conditions: LN-229; summary of the method: as §5

SMILES	IC50 [µM]
CC(C)CN(Cc1cc(O)c2c(c1)C=CC(C)(C)O2)S(=O)(=O)c1ccncc1	113
COc1cc(CN(C(C)C)S(=O)(=O)c2ccccn2)cc2c1OC(C)(C)C=C2	146
CC(C)N(Cc1ccc2c(c1)C=CC(C)(C)O2)S(=O)(=O)c1ccccn1	126
